Measurements published in ChEMBL document CHEMBL4422684, “Identification of novel lysine demethylase 5-selective inhibitors by inhibitor-based fragment merging strategy” (Bioorg Med Chem, 2019).

Assays:
[1] = target: Lysine-specific demethylase 5C (Homo sapiens, UniProt P41229); assay: Inhibition of full-length human N-terminal FLAG/His-tagged KDM5C (2 to 1560 residues) expressed in baculovirus infected Sf9 insect cells using H3(1-21)K4(Me3)-GGK(Biotin)/2-OG as substrate measured after 1 hr by Alphalisa assay
Sequence of Lysine-specific demethylase 5C (P41229 whole entry, the tested form may be a part): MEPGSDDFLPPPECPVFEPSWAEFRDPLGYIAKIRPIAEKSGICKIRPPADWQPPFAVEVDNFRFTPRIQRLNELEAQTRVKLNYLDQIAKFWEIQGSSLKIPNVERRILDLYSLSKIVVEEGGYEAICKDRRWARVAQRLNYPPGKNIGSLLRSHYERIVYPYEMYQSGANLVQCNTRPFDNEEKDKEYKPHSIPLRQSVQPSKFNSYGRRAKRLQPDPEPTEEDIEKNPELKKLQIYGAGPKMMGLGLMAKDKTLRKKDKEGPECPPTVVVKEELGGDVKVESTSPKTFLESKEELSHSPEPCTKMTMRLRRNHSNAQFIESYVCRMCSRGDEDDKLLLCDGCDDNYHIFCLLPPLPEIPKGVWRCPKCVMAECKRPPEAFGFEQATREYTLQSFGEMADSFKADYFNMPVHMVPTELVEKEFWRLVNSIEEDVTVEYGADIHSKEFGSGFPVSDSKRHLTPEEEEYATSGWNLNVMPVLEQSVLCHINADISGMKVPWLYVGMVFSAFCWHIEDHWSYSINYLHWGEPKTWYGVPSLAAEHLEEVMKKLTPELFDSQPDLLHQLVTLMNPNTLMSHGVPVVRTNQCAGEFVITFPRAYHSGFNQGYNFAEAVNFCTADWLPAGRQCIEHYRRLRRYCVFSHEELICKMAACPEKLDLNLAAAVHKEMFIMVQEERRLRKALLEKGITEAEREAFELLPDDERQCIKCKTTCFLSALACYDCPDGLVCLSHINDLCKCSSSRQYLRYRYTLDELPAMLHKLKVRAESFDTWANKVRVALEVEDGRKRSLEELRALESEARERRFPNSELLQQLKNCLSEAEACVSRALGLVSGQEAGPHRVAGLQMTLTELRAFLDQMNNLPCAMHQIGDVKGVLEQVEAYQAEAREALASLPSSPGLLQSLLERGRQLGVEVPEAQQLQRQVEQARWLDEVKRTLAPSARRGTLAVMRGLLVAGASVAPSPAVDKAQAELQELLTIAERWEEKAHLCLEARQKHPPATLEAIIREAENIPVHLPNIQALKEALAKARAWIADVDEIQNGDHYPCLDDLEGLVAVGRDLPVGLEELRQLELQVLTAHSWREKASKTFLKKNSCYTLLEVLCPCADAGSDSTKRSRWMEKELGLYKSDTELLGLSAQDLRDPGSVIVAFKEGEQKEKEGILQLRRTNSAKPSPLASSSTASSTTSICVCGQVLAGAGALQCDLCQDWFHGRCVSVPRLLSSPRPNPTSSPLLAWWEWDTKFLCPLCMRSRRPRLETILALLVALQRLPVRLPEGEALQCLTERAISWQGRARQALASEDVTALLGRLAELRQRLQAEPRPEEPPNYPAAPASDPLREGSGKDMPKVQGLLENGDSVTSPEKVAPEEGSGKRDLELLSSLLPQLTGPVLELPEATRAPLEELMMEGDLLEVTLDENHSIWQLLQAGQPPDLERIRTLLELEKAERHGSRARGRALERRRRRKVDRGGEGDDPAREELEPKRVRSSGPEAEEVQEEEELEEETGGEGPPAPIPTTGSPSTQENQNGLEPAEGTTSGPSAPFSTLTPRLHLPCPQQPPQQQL
How it was run: (§1)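 AlphaLISA demethylase assay in 50 mM HEPES pH 7.5, 0.1% BSA, 0.01% Tween 20 with DMSO. Enzyme and inhibitor combined, then peptide plus 2-OG (50 µM), Fe(II) (5 µM) and ascorbate (100 µM) in the added mix; 1 h at room temperature with shaking.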

[2] = target: T1, Lysine-specific demethylase 4A (Homo sapiens) (UniProt O75164); assay: Inhibition of human N-terminal His-tagged KDM4A (1 to 350 residues) expressed in Escherichia coli at 50 uM using H3(21-44)-K36(Me3)-GK(Biotin)/2-OG as substrate measured after 1 hr by Alphalisa assay relative to control; how it was run: as §1
T1 sequence (whole entry): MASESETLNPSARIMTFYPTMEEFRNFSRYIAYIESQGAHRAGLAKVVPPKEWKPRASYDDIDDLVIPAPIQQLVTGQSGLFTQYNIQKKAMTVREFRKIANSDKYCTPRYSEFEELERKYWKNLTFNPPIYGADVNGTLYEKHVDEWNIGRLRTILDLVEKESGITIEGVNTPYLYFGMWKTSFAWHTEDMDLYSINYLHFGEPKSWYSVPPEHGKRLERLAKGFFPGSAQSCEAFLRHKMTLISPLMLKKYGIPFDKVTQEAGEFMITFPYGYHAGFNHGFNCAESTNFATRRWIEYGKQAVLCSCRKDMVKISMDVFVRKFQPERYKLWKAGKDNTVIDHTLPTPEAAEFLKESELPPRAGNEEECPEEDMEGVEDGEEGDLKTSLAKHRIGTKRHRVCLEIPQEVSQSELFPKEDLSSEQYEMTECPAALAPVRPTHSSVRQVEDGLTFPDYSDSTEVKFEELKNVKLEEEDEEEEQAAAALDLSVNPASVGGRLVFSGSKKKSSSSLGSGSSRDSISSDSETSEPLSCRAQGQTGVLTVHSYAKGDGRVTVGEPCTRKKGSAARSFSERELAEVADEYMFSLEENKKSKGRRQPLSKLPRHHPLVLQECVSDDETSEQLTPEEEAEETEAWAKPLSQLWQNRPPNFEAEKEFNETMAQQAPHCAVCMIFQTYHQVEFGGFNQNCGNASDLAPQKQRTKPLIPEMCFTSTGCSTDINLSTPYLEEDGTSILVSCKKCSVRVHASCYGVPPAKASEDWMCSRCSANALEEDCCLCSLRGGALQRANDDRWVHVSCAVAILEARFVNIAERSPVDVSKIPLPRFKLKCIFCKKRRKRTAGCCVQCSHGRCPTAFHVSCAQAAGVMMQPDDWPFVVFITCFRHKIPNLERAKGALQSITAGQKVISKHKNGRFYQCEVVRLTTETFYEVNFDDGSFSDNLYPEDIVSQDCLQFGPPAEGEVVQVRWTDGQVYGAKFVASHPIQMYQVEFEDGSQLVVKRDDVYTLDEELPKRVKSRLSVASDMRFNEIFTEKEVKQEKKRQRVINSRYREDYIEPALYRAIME

[3] = target: Lysine-specific demethylase 5B (Homo sapiens, UniProt Q9UGL1); assay: Inhibition of human N-terminal FLAG/His-tagged KDM5B (2 to 751 residues) expressed in baculovirus infected Sf9 insect cells using H3(1-21)K4(Me3)-GGK(Biotin)/2-OG as substrate measured after 1 hr by Alphalisa assay; how it was run: as §1
Sequence of Lysine-specific demethylase 5B (Q9UGL1 whole entry, the tested form may be a part): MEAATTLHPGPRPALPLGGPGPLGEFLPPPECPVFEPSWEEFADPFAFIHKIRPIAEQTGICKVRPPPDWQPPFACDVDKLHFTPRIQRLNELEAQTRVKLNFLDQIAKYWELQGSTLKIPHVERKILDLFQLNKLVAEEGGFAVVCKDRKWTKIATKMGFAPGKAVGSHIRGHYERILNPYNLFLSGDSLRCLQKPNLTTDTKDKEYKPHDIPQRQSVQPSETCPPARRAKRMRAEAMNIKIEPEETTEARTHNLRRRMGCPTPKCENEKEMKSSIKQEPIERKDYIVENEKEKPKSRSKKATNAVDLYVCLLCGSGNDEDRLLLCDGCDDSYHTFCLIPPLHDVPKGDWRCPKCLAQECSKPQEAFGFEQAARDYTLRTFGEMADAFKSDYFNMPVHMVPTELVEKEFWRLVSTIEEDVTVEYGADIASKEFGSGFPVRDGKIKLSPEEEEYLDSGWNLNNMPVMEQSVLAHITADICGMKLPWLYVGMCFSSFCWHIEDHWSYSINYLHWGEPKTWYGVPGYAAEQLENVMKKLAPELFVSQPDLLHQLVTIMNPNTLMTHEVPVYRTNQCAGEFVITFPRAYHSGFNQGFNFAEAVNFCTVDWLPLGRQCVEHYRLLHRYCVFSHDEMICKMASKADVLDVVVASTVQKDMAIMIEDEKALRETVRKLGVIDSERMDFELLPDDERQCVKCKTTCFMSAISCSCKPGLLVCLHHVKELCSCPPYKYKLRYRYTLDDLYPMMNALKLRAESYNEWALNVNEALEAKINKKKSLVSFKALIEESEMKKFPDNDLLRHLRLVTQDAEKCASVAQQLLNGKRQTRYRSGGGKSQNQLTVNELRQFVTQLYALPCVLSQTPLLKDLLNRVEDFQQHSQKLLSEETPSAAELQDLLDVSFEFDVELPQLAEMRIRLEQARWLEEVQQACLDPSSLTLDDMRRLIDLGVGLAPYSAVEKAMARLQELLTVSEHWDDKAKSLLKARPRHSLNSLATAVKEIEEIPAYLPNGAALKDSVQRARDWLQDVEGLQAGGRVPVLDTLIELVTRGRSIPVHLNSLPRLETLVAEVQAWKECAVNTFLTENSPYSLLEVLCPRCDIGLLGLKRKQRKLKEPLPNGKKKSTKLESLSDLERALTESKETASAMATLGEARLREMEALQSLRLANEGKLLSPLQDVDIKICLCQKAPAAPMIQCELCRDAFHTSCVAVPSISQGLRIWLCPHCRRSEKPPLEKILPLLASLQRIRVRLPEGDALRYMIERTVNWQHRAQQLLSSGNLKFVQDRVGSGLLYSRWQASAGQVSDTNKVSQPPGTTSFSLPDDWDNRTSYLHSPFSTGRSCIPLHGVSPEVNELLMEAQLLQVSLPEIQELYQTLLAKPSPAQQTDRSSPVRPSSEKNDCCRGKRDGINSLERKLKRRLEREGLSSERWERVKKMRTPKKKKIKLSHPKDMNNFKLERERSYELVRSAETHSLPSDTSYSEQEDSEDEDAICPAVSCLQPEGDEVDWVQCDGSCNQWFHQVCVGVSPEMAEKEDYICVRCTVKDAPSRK

[4] = target: T2, Lysine-specific demethylase 3A (Homo sapiens) (UniProt Q9Y4C1); assay: Inhibition of human N-terminal FLAG-tagged KDM3A (2 to 1321 residues) expressed in baculovirus infected Sf9 insect cells at 50 uM using H3(1-21)K9(Me1)-GGK(Biotin)/2-OG as substrate measured after 1 hr by Alphalisa assay relative to control; how it was run: as §1
T2 sequence (whole entry): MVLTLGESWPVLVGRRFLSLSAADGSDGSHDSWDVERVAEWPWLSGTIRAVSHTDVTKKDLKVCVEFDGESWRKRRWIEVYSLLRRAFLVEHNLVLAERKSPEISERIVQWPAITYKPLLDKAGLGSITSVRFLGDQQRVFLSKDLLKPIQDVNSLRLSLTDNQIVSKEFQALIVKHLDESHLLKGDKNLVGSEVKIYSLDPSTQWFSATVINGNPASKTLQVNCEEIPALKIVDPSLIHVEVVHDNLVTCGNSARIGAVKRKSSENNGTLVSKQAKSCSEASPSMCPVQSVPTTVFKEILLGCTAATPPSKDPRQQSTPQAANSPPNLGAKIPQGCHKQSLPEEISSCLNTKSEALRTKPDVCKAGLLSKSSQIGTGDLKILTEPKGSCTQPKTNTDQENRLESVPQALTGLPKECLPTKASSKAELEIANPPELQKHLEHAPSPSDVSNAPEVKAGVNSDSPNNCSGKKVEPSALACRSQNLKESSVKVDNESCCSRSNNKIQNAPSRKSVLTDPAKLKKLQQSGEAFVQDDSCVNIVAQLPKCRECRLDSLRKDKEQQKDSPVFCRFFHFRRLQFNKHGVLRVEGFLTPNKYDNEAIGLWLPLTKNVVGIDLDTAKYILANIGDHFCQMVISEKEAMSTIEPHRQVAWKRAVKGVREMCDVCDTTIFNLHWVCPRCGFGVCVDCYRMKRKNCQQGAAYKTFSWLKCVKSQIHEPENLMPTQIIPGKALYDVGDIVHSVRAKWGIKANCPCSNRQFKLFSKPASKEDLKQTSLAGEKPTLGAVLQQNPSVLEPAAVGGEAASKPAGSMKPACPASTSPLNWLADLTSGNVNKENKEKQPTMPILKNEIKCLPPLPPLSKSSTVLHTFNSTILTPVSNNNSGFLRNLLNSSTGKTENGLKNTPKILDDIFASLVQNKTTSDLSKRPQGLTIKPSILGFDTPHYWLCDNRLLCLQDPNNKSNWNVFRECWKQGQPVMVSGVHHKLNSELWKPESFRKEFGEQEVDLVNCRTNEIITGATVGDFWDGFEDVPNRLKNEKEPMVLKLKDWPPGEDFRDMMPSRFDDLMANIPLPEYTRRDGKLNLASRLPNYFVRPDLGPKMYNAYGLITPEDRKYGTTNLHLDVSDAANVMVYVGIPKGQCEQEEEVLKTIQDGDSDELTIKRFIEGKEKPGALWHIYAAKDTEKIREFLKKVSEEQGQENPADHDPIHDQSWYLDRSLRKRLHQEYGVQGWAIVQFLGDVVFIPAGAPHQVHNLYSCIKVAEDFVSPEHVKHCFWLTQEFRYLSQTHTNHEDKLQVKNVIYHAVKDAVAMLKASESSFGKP

IC50 [1]	inhibition [2]	IC50 [3]	inhibition [4]	SMILES
28900 nM	25.4%	9240 nM	30.1%	CCCCCN(C)CCCCC(=O)N(O)CCC(=O)O
6.24 nM	71%	1.34 nM		CCCCCCN(C)CCc1ccc(-c2[nH]c3c(C#N)cnn3c(=O)c2C(C)C)cc1
3010 nM	61.1%	337 nM	31.9%	CC(C)c1c(-c2ccccc2)[nH]c2c(C#N)cnn2c1=O
5.84 nM	32.5%	51.1 nM	61.5%	CCCCCCN(C)Cc1ccc(-c2[nH]c3c(C#N)cnn3c(=O)c2C(C)C)cc1
